The subject of assay [1] is BON cells. The experiment in a line: MTT assay of BON cell growth. It counts as cell-based, human. The conditions noted are these: for stimulation of BON cell growth, MTT assay: 24 h incubation, serum-free medium, read at 595 nm, mean of 6 experiments. The gist of the method:
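BON cells (5 × 10^3/well) were grown 24 h in DMEM/F12K + 10% FBS, washed with PBS, then exposed 24 h to peptides/hormones in serum-free DMEM/F12K, with or without EGFR inhibitor at 1 μM. MTT (1.2 mM final) was present for the last 3 h. Formazan was dissolved in 0.04 N HCl/isopropanol for 5 min at RT and absorbance read at 595 nm. Mean ± SEM, 6 experiments.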
For orientation: Tetrazolium dyes change colour on reduction, which living cells bring about.

In the next assay the test system is QGP-1 cells. The experiment in a line: [^3H]-Thymidine uptake, QGP-1 cell growth. It counts as cell-based, human. The conditions noted are these: n = 6; for stimulation of cell growth, [^3H]-Thymidine incorporation: 24 h, serum-free medium, EGFR-dependent. The gist of the method:
(§1)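 Plating: BON 1.5 × 10^5/well in DMEM/F12K; QGP-1 4 × 10^4/well in RPMI; both with 10% FBS. After 24 h, cells were serum-starved 24 h, then exposed 24 h to peptides/hormones with or without EGFR inhibitor at 1 µM. [3H]-thymidine was present for the final 6 h. Cells were washed in ice-cold PBS, precipitated in 5% TCA (30 min, 4 °C), dissolved in 0.5 N NaOH/0.5% SDS and scintillation-counted. Mean ± SEM, 6 experiments.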
On the technique in general: Dividing cells build labelled thymidine or BrdU into new DNA.

The test system of assay [2] is EGFR (Y^1068 phosphorylation). As to the kind of experiment: Western blot of EGFR Tyr^1068 phosphorylation in BON cells. It counts as cell-based, human. The conditions noted are these: for inhibition of NT-stimulated EGFR Y^1068 phosphorylation by antioxidant: NAC or Tiron pre-treatment (one range for both); for inhibition of Bn-analogue-stimulated EGFR Y^1068 phosphorylation by antioxidant: NAC or Tiron pre-treatment; for stimulation of Y^1068 EGFR phosphorylation: Western blot, densitometry. The gist of the method:
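BON cells were stimulated with EGF 16 nM or peptides 1 µM for 30 min or over time courses; inhibitor sets used 1 h stimulation. Lysis was in pH 7.5 Triton/deoxycholate buffer with orthovanadate. Equal protein ran on 4–20% SDS-PAGE onto nitrocellulose. Probes: anti-phospho-EGFR Tyr1068 (1:1000, overnight 4 °C), tubulin loading control, HRP secondary, chemiluminescence on film, band densitometry. Mean ± SEM, 3–4 experiments.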
Background: Immunoblotting shows a protein as a band on a membrane.

Assay [3] deals with BON cells. The conditions noted are these: cited from earlier work; for induction of apoptosis: BON cells.
The next assay concerns non-endocrine tumors. The conditions noted are these: cited from earlier work.
Assay [4] concerns progressive metastatic NETs. The following applies: phase II trial, patients with progressive metastatic NETs; cited from earlier work.
A further assay relates to KRJ-I cells. The following applies: cited from earlier work.
The subject of the next assay is NCH720 cells. The following applies: broncho-pulmonary NET cell line; cited from earlier work.
Assay [5] relates to BON cells. As to the kind of experiment: [^3H]-Thymidine uptake, BON cell growth. It counts as cell-based, human. The following applies: 24 h incubation, serum-free medium, mean of 6 experiments. The gist of the method: as §1
Assay [6] concerns non-small-cancer lung cells / lung cancer. The following applies: cited from earlier work.
In the next assay the test system is HNSCC. The conditions noted are these: cited from earlier work; for cell proliferation: HNSCC.
For assay [7], the system named is rat insulinoma cell lines. The conditions noted are these: cited from earlier work.
Assay [8] has as its system BON cells. The experiment in a line: BON cell growth, galanin and CCK/gastrin. It counts as cell-based, human. The conditions noted are these: data not shown. The gist of the method:
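BON cells are grown in DMEM/F12K with 10% FBS, then washed and serum-starved, and test compound is added for 24 h. For the MTT read-out, 5×10^3 cells/well get 1.2 mM MTT (final) for the last 3 h, are lysed in 0.04N HCl/isopropanol, and are read at 595 nm. For thymidine uptake, 1.5×10^5 cells/well are starved 24 h and pulsed with [3H]-thymidine for the final 6 h. Samples are TCA-precipitated, solubilised in NaOH/SDS, and scintillation-counted.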

In a further assay the test system is prostate cancer cells. The conditions noted are these: cited from earlier work.
The test system of assay [9] is pancreatic adenocarcinoma cells. The conditions noted are these: cited from earlier work.

Turning to `COc1cc2ncnc(Nc3cccc(Cl)c3)c2cc1OC` [AG1478], the “inhibition of growth stimulated by each GI hormone, EGF or TGFα, MTT assay” value in the assay on BON cells [1] (BON cells, AG1478 1 μM pre-treatment, 24 h, n = 6) is given as “completely inhibited”. Further, the “inhibition of the increase of cell growth induced by the GI hormones” value with QGP-1 cells (AG1478 1 μM pre-treatment, [^3H]-Thymidine uptake) is “blocked the increase of cell growth”. The “inhibition of Bn-analogue-stimulated Y^1068 EGFR phosphorylation” value in assay [2] (AG1478 1 μM, stimulant Bn-analogue, 30 min, n = 4) was “inhibited completely”. In addition, the “inhibition of EGF-stimulated Y^1068 EGFR phosphorylation” value in [2] (AG1478 1 μM, stimulant EGF, 30 min, n = 4) was 88%. Moreover, the “inhibition of NT-stimulated Y^1068 EGFR phosphorylation” value in [2] (AG1478 1 μM, stimulant NT, 30 min, n = 4) is “inhibited completely”. Also, in the assay with BON cells [3], the induction of apoptosis entry was “induces apoptosis” and the “BON cell basal proliferation” value is given as “completely blocks BON cell basal proliferation”. In addition, in the assay on non-endocrine tumors, the “inhibition of cell growth stimulated by various GI hormones/neurotransmitters” value was “able to inhibit cell growth”.
`CN(C)CCCn1cc(C2=C(c3c[nH]c4ccccc34)C(=O)NC2=O)c2ccccc21` [GF 109203X]: in [2] (GF 109203X pre-treatment, NT 1 μM, 1 h, n = 3), the “inhibition of NT-stimulated EGFR Y^1068 phosphorylation by PKC inhibitor” value amounted to 77%.
With `CNC(=O)[C@H](Cc1c[nH]c2ccccc12)NC(=O)[C@@H](CC(=O)NO)CC(C)C` [GM 6001], the “reduction of Bn-analogue-stimulated EGFR Y^1068 phosphorylation by MMP inhibitor” value in [2] (GM 6001 pre-treatment, Bn-analogue 1 μM, 1 h, n = 3) amounted to 75%. For the same molecule, the “reduction of NT-stimulated EGFR Y^1068 phosphorylation by MMP inhibitor” value in assay [2] (GM 6001 pre-treatment, NT 1 μM, 1 h, n = 3) was 60%.
As to `COc1cc2ncnc(Nc3ccc(F)c(Cl)c3)c2cc1OCCCN1CCOCC1` [Gefitinib], in the assay on BON cells [3], the induction of apoptosis entry was “induces apoptosis” and the “BON cell basal proliferation” value is “completely blocks BON cell basal proliferation”. In addition, the tumor stabilization entry in assay [4] is listed as “stabilization of the tumors”.
Take `CC(=O)N[C@@H](CS)C(=O)O` [N-acetylcysteine]: the “inhibition of NT-stimulated EGFR Y^1068 phosphorylation by antioxidant” value in [2] (NT 1 μM, 1 h, n = 3) was 37–45%. Also, the “inhibition of Bn-analogue-stimulated EGFR Y^1068 phosphorylation by antioxidant” value in [2] (Bn-analogue 1 μM, 1 h, n = 3) is reported as 85%.
With `COc1cc2ncnc(Nc3cccc(Br)c3)c2cc1OC` [PD153035], the “inhibition of cell growth stimulated by various GI hormones/neurotransmitters” value in the assay on non-endocrine tumors is listed as “able to inhibit cell growth”.
Regarding `Nc1ncnc2c1cnn2-c1ccccc1` [PP3], the “reduction of Bn-analogue-stimulated Y^1068 EGFR phosphorylation” value in [2] (inhibitor 10 μM, Bn-analogue 1 μM, 1 h, n = 4) is “but not PP3, an inactive PP2 analogue”. Besides, the “reduction of NT-stimulated Y^1068 EGFR phosphorylation” value in assay [2] (inhibitor 10 μM, NT 1 μM, 1 h, n = 4) was “but not PP3, an inactive PP2 analogue”.
With `O=S(=O)(O)c1cc(O)c(O)c(S(=O)(=O)O)c1` [Tiron], the “inhibition of NT-stimulated EGFR Y^1068 phosphorylation by antioxidant” value in assay [2] (NT 1 μM, 1 h, n = 3) is listed as 37–45%. In addition, in assay [2] (Bn-analogue 1 μM, 1 h, n = 3), the “inhibition of Bn-analogue-stimulated EGFR Y^1068 phosphorylation by antioxidant” value was found to be 85%.
Consider `NCCc1c[nH]c2ccc(O)cc12` [serotonin], for which, in the assay with KRJ-I cells, the “cell proliferation of KRJ-I” value is recorded as “stimulates cell proliferation”. Also, the cell proliferation result in the assay on NCH720 cells is given as “stimulates cell proliferation”.
EGF: Human EGF (Recombinant, E. coli): the “stimulation of BON cell growth, MTT assay” value in the assay with BON cells [1] amounted to 30%. Further, in the assay with BON cells [5], the “growth stimulated, [^3H]-Thymidine assessment” value is 32%. Moreover, in the assay with QGP-1 cells, the “stimulation of cell growth, [^3H]-Thymidine incorporation” value (“stimulation of cell growth” for short) is recorded as “able to stimulate BON cell growth, as well as in QGP-1 cells”. For the same molecule, in assay [2] (16 nM, 30 min, n = 4), the “stimulation of Y^1068 EGFR phosphorylation” value is given as “significantly stimulated”. Further, the “peak time of Y^1068 EGFR tyrosine phosphorylation” value (“peak time” for short) in assay [2] (EGF) was 2 min. Also, in [2] (EGF 16 nM, n = 4), the “t1/2 of Y^1068 EGFR phosphorylation” value was 3 min. Moreover, in the assay on BON cells [3], the “growth of BON cells” value is “can stimulate growth of both KRJ-I cells and BON cells”. Besides, in the assay with BON cells [3] (previous studies), the “stimulation of BON cell proliferation (previous studies)” value is “stimulates cell proliferation”. In the assay on KRJ-I cells, the “growth of KRJ-I cells” value was “can stimulate growth of both KRJ-I cells and BON cells”.
Consider “NMB: stimulates cell proliferation in non-small-cancer lung cells”, for which the cell proliferation entry (in assay [6]; in the assay with HNSCC) was “stimulate cell proliferation” each time.
As to TGFα: TGFα, BioVision, in the assay with BON cells [1], the “stimulation of BON cell growth, MTT assay” value is given as 40%. Besides, the “growth stimulated, [^3H]-Thymidine assessment” value with BON cells [5] was 42%. Further, the “stimulation of cell growth” value in the assay on QGP-1 cells is “stimulated cell growth”. Besides, the “stimulation of Y^1068 EGFR phosphorylation” value in assay [2] (3.6 nM, 30 min, n = 4) is on record as “significantly stimulated”. Further, the “growth of KRJ-I cells” value in the assay on KRJ-I cells is “increase cell growth”.
With TGFβ, the “growth of KRJ-I cells” value in the assay on KRJ-I cells is reported as “increase cell growth”.
For the molecule “[DTyr^6, β Ala^11, Phe^13, Nle^14]Bn (6–14) [Bn-analogue]”, in the assay with QGP-1 cells, the “stimulation of cell growth” value is reported as “stimulated cell growth”. The “stimulation of Y^1068 EGFR phosphorylation” value in assay [2] (1 μM, 30 min, n = 4) is recorded as “significantly stimulated”. In addition, the “maximal increase of EGFR Y^1068 phosphorylation, dose-response” value in [2] (1 μM, n = 4) is reported as 2.4 fold. In addition, the “peak time” value in [2] (Bn-analogue or NT) was found to be 60 min. In addition, the “increase of EGFR phosphorylation at 62 min” value in [2] (time course, 1 μM, 62 min (NT data not shown), n = 4) turned out to be 3.4 fold.
Consider bombesin, for which the cell proliferation entry (in [6]; in the assay on HNSCC) was “stimulate cell proliferation” each time.
As to “bradykinin (RPPGFSPFR; Bradykinin; UniProt P01042 381-389, looked up)”, in the assay on QGP-1 cells, the “stimulation of cell growth” value is on record as “able to stimulate BON cell growth, as well as in QGP-1 cells”. The “stimulation of Y^1068 EGFR phosphorylation” value in [2] (1 μM, 30 min, n = 4) is listed as “significantly stimulated”. Also, the “growth of HNSCC” value in the assay on HNSCC (through its B2 receptor) is “stimulates growth of HNSCC”.
With epiregulin: epiregulin, an EGFR ligand, the cell growth result in assay [7] was “stimulates cell growth”.
With “galanin (GWTLNSAGYLLGPHAVGNHRSFSDKNGLTS; Galanin; UniProt P22466 33-62, looked up)”, the “effect on cell growth” value with BON cells [8] was “did not exert any effect on cell growth”.
Consider neurotensin [NT], for which the “stimulation of cell growth” value with QGP-1 cells was “stimulated cell growth”. Further, the “stimulation of Y^1068 EGFR phosphorylation” value in assay [2] (1 μM, 30 min, n = 4) is “significantly stimulated”. In assay [2] (1 μM, n = 4), the “maximal increase of EGFR Y^1068 phosphorylation, dose-response” value stood at 2.6 fold. For the same molecule, in [2] (Bn-analogue or NT), the “peak time” value turned out to be 60 min. Moreover, the cell growth entry (with prostate cancer cells; in assay [9]) was “stimulate cell growth” in each case.

The values are drawn from paper PMC3556220 (Biochimica et biophysica acta, 2012).
